High-throughput results (PubChem BioAssay)
Only some compounds are listed: those with a hit (about 1.5% of all), similar ones and a draw of the others.
CRFR2-BP antag: CRF-BP/CRF-R2 complex antagonism | inhibition, % at 11.8 µM | 0.59% of 350,000 active | HEK293 CRF-R2/CRF-BP, CRF-induced calcium fluorescence | AID 588475;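 active = inhibition of the ligand-induced calcium signal above about 50% at the single tested concentration, limit read from the data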
SIRT5 block: blocks human SIRT5 desuccinylation of peptide. Q9NXA8. Purified SirT5, succinyl-peptide AMC, trypsin-coupled fluorescence. inhibition, % at 15 µM. 1.1% of 330,000 active. AID 652115; in the data active = inhibition above about 15%
Target sequence (Q9NXA8 whole entry, looked up): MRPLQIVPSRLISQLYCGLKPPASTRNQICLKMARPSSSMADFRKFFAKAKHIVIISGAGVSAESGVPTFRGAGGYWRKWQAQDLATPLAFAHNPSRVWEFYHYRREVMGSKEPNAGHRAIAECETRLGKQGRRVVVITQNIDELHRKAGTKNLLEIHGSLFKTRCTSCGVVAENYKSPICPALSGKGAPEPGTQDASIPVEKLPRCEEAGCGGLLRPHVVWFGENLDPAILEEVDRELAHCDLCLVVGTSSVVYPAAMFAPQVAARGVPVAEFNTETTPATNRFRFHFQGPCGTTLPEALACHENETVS
PKA-R1A activ: activators of PKA-R1A complex. 0.083% of 340,000 active. PKA-R1A dissociation, Cy5-IP20 fluorescence polarization; scaled: DMSO 0%, 113 µM cGMP 100%. activation, % at 11.4 µM. AID 504707. P00514+P68181;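 active = percent activation above the mean of all tested compounds plus 3 SD, cut at about 19% in these data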;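 also: higher means more PKAc released from R1A so a rise in polarization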
S100A4 MyoIIA: blocks human S100A4 binding to myosin IIA peptide. S100A4/TAMRA-MyoIIA peptide fluorescence polarization. inhibition, % at 10.7 µM. P26447. 0.14% of 360,000 active;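 active = mean inhibition of at least 70% across replicates, with every replicate also reaching that level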
Target sequence (P26447 whole entry, looked up): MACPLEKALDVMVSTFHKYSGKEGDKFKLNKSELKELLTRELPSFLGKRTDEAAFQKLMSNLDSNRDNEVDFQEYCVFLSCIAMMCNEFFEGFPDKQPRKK
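Material: human S100A4 monomer with TAMRA-labelled myosin IIA peptide; buffer or medium: HEPES pH 7.2 with CaCl2, KCl, NaCl, DTT, Triton; compound dosing: one concentration per compound; schedule: 5 min incubation before reading; benchmarks: neutral control DMSO, positive control TFP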
PKA-R2B activ: activators of human PKA-R2B complex. P22694+P31323. activation, % at 11.4 µM. PKA-R2B holoenzyme dissociation, Cy5-IP20 fluorescence polarization; R2B truncated from residue 108, S112A mutant; 0% DMSO only, 100% 113 µM cGMP. 0.079% of 340,000 active;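 active = activation above a cutoff set at the mean over all compounds plus 3 SD, cut at about 18% in these data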;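 also: higher means more holoenzyme dissociation and a rise in polarization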
R2B FP artifact: counter-screen for PKA-R2B activators: fluorescence polarization artifacts; shares compounds with PKA-R2B activ; FP artifact counterscreen; activation, % at 11.4 µM; 6% of 270 active; AID 504796; in the data active = activation above about 20%;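 also: Cy5 labelled IP20 peptide probe with compound but no PKA protein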
PKA-R2B confirm: confirmation of human PKA-R2B complex activators; shares compounds with PKA-R2B activ; AID 504797; 9% of 270 active; activation, % at 11.4 µM; fluorescence polarization, activation; in the data active = activation above about 19%
An asterisk follows results filed as active; . = not tested or not shown.

SMILES	CRFR2-BP antag	SIRT5 block	PKA-R1A activ	S100A4 MyoIIA	PKA-R2B activ	R2B FP artifact	PKA-R2B confirm
COc1cccc(S(=O)(=O)N[C@@H]2CC[C@@H](CCNC(=O)Nc3cc(F)ccc3F)O[C@@H]2CO)c1	.	-2	.	7	.	.	.
Cc1nn(C)cc1NC(=O)C[C@H]1CC[C@H]2[C@@H](COc3ccc(NC(=O)Nc4cccc(Cl)c4)cc3C(=O)N2C)O1	.	2	.	8	.	.	.
C[C@@H]1CN([C@H](C)CO)C(=O)c2cccc(NC(=O)CCCCCC(=O)Nc3ccccc3N)c2O[C@H]1CN(C)Cc1ccccc1	.	13	.	-4	.	.	.
CCOC(=O)C1CCN(C(=O)c2cc(COc3ccc(F)cc3F)on2)CC1	2	1	11	3	20*	3	6
C[C@@H]1CCCCO[C@@H](CN(C)S(=O)(=O)c2ccc(Cl)cc2)[C@@H](C)CN([C@@H](C)CO)C(=O)c2cc(NC(=O)CCC(F)(F)F)ccc2O1	.	15	.	-2	.	.	.
COc1ccc(Cl)cc1Nc1nc(NCCO)nc(N2CCCC2)n1	-25	-6	-11	-2	-11	.	.
CCC/C=C/c1ccc(CN2C(CC(C)C)C(=O)N(Cc3cn(CCC4OCCCO4)nn3)CCS2(=O)=O)cc1 (stereo not drawn)	14	-1	-8	1	0	.	.
C[C@@H]1CN([C@@H](C)CO)C(=O)Cc2cc(NC(=O)C3CCCCC3)ccc2O[C@H]1CN(C)S(C)(=O)=O	.	5	.	-4	.	.	.
C[C@@H]1CN([C@H](C)CO)C(=O)c2c(c3ccccc3n2C)-c2ccccc2CO[C@H]1CN(C)Cc1ccc2c(c1)OCO2	.	7	.	-8	.	.	.
C[C@@H]1CCCCO[C@@H](CN(C)Cc2ccc(Cl)c(Cl)c2)[C@H](C)CN([C@@H](C)CO)C(=O)c2cc(NC(=O)Nc3cccc4ccccc34)ccc2O1	.	-5	.	62	.	.	.
N#Cc1nc(-c2cccs2)oc1NCC1CCCO1 (stereo not drawn)	-1	-103	3	2	19*	1	1
Clc1cccc(N/N=C/c2ccc(N3CCOCC3)s2)c1	5	-1	7	-6	21*	6	-1
COc1cccc(CC(NC(C)=O)C(=O)NC2CCN(C(=O)c3ccncc3)CC2)c1OC (stereo not drawn)	5	-2	-5	-5	19*	6	2
CCOc1ccc(N(C)S(=O)(=O)c2c[nH]c(C(=O)OC)c2)cc1	25	-3	3	0	20*	3	4
CCc1cc2c(=O)n(CC(=O)NC3CCCCC3)cnc2s1	-1	-5	9	11	19*	-1	1
CCC[C@@H]1Cc2ccccc2N1C(C)=O	-3	0	-5	1	20*	-2	-3
O=C(c1ccco1)N1CCN(C(=O)c2ccc(CS(=O)c3ccc(Cl)cc3)o2)CC1 (stereo not drawn)	3	3	-4	-1	19*	5	-1
COC(=O)Cc1cnc(NC(=O)C2C3CCC(C3)C2C(=O)O)s1 (stereo not drawn)	-9	.	4	.	19*	2	4
O=C(Cn1nc(Cl)nc1Cl)c1ccccc1	5	0	3	5	0	.	.
CC(C)c1ccc(NC(=S)NCc2ccc3c(c2)OCO3)cc1	-9	4	1	-4	-2	.	.
Cc1ccc(S(=O)(=O)Nc2ccc3c(c2)C(=O)N([C@H](C)CO)C[C@@H](C)[C@H](CN(C)S(=O)(=O)c2ccccc2)OCCCC[C@H](C)O3)cc1	.	10	.	-3	.	.	.
COc1ccccc1NC(=O)C1CCN(C(=O)C2CC(=O)N(c3ccc(C)cc3)C2)CC1 (stereo not drawn)	-4	4	5	2	20*	6	4
O=C(C[C@@H]1CC[C@@H]2[C@H](COC[C@H](O)CN2CC2CCCC2)O1)NCC1CC1	.	11	.	13	.	.	.
CC1C(=O)Nc2ccccc2N1C(=O)c1ccccc1 (stereo not drawn)	1	-8	-5	9	20*	6	1
COc1cccc(CN2[C@H](CO)[C@H](c3ccccc3)C23CN(C(=O)C2CCCC2)C3)c1	.	2	.	3	.	.	.
